The compounds below were run against T1, E-selectin (Homo sapiens, UniProt P16581) (assay: Binding affinity to E-selectin).
T1 sequence (P16581 whole entry): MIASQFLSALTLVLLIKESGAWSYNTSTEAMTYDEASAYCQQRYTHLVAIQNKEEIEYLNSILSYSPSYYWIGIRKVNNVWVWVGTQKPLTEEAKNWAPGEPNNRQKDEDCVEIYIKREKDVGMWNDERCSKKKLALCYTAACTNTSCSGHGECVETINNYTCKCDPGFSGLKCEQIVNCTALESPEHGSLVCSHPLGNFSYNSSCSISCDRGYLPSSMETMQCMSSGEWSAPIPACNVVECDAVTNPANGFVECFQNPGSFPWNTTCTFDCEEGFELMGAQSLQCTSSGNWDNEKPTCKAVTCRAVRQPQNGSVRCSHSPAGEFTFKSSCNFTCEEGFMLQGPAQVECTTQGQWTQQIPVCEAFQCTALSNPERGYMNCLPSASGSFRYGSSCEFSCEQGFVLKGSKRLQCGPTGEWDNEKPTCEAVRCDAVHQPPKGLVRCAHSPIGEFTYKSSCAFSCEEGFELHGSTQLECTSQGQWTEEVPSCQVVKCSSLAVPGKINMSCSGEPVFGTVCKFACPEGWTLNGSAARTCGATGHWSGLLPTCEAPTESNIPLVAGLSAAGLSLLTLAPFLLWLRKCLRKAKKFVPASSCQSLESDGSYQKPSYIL
Method in brief: (§1)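 Competitive binding ELISA against E-selectin, run by a previously published procedure. A reference antagonist was included in the assay for relative comparison. The acid test compounds were purified by size exclusion chromatography to remove traces of polyanionic ion-exchange resin that could give false positives.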

SMILES	IC50 [µM]
CC(=O)N[C@@H]1[C@@H](O[C@@H]2O[C@@H](C)[C@@H](O)[C@@H](O)[C@@H]2O)[C@H](O[C@@H]2O[C@H](CO)[C@H](O)[C@H](O[C@]3(C(=O)O)C[C@H](O)[C@@H](NC(C)=O)[C@H]([C@H](O)[C@H](O)CO)O3)[C@H]2O)[C@@H](CO)O[C@H]1O	1000
CC(=O)N[C@H]1[C@H]([C@H](O)[C@H](O)CO)O[C@@](O[C@H]2[C@@H](O)[C@@H](CO)O[C@@H](O[C@@H]3CCCC[C@H]3O[C@@H]3O[C@@H](C)[C@@H](O)[C@@H](O)[C@@H]3O)[C@@H]2O)(C(=O)O)C[C@@H]1O	600

Each compound was assayed against T2, E-selectin (Homo sapiens) (UniProt P16581) (assay: Binding affinity to E-selectin relative to (2S,4S,5R,6R)-5-acetamido-2-((2R,3S,4S,5R,6R)-3,5-dihydroxy-2-(hydroxymethyl)-6-((1R,2R)-2-((2S,3S,4R,5S,6S)-3,4,5-trihydroxy-6-methyl-tetrahydro-2H-pyran-2-yloxy)cyclohexyloxy)-tetrahydro-2H-pyran-4-yloxy)-4-hydroxy-6-((1R,2R)-1,2,3-trihydroxypropyl)-tetrahydro-2H-pyran-2-carboxylic acid).
T2 sequence (whole entry): T1 sequence (P16581 whole entry)
Method in brief: as §1

SMILES	Activity
C[C@@H]1O[C@@H](O[C@@H]2CCCC[C@H]2O[C@@H]2O[C@H](CO)[C@H](O)[C@H](O[C@H](CC34CC5CC(CC(C5)C3)C4)C(=O)O)[C@H]2O)[C@@H](O)[C@H](O)[C@@H]1O	> 10
C[C@@H]1O[C@@H](O[C@@H]2CCCC[C@H]2O[C@@H]2O[C@H](CO)[C@H](O)[C@H](O[C@H](Cc3ccccc3)C(=O)O)[C@H]2O)[C@@H](O)[C@H](O)[C@@H]1O	> 10
C[C@@H]1O[C@@H](O[C@@H]2CCCC[C@H]2O[C@@H]2O[C@H](CO)[C@H](O)[C@H](O[C@@H](Cc3ccccc3)C(=O)O)[C@H]2O)[C@@H](O)[C@H](O)[C@@H]1O	0.6
C[C@@H]1O[C@@H](O[C@@H]2CCCC[C@H]2O[C@@H]2O[C@H](CO)[C@H](O)[C@H](O[C@@H](CC3CCCCC3)C(=O)O)[C@H]2O)[C@@H](O)[C@H](O)[C@@H]1O	0.15
C[C@@H]1O[C@@H](O[C@@H]2CCCC[C@H]2O[C@@H]2O[C@H](CO)[C@H](O)[C@H](O[C@@H](CC34CC5CC(CC(C5)C3)C4)C(=O)O)[C@H]2O)[C@@H](O)[C@H](O)[C@@H]1O	0.32

The remaining lines, values ahead:

Activity	SMILES
> 10	C[C@@H]1O[C@@H](O[C@@H]2CCCC[C@H]2O[C@@H]2O[C@H](CO)[C@H](O)[C@H](OCC(=O)O)[C@H]2O)[C@@H](O)[C@H](O)[C@@H]1O
2.4	C[C@H](O[C@H]1[C@@H](O)[C@@H](CO)O[C@@H](O[C@@H]2CCCC[C@H]2O[C@@H]2O[C@@H](C)[C@@H](O)[C@@H](O)[C@@H]2O)[C@@H]1O)C(=O)O
> 10	C[C@@H]1O[C@@H](O[C@@H]2CCCC[C@H]2O[C@@H]2O[C@H](CO)[C@H](O)[C@H](O[C@H](CC3CCCCC3)C(=O)O)[C@H]2O)[C@@H](O)[C@H](O)[C@@H]1O
> 10	C[C@@H]1O[C@@H](O[C@@H]2CCCC[C@H]2O[C@@H]2O[C@H](CO)[C@H](O)[C@H](O[C@H](C)C(=O)O)[C@H]2O)[C@@H](O)[C@H](O)[C@@H]1O

— ChEMBL document CHEMBL1143121, “Is adamantane a suitable substituent to pre-organize the acid orientation in E-selectin antagonists?” (Bioorg Med Chem, 2008)
